Results from different studies.
Compare with care: the assays were run in different laboratories. pIC50: −log10 of the molar value.
Cell line: A549
Observed: cell growth or viability

| SMILES | assay | setting | pIC50 |
| --- | --- | --- | --- |
| CCC1(OC(=O)C(C)c2ccc3cc(OC)ccc3c2)C(=O)OCc2c1cc1n(c2=O)Cc2cc3cc4c(cc3nc2-1)OCO4 (centres unmarked) | MTT |  | 6.33 |
| CC1=C(O)C(=O)C=C2C1=CC=C1[C@@]2(C)CC[C@@]2(C)[C@@H]3C[C@](C)(C(=O)OCCCn4cc(C=O)c5ccccc54)CC[C@]3(C)CC[C@]12C | MTT | 48 h | 5.11 |
| CC[C@H](C)[C@H](N)C(=O)O[C@]1(CC)C(=O)OCc2c1cc1n(c2=O)Cc2cc3cc4c(cc3nc2-1)OCO4 | MTT |  | 7.11 |
| COc1cccc2c1C(=O)c1c(O)c3c(c(O)c1C2=O)C[C@@](O)(C(=O)CO)C[C@@H]3O[C@H]1C[C@H](N)[C@H](O[C@@H]2CCCCO2)[C@H](C)O1 | MTT | 12 h | 5.24 |
| COc1c2c(cc3c1OCO3)[C@]13C=C[C@H](OC)C[C@@H]1[N@](C2)C[C@H]3OC(=O)c1ccc2ccccc2c1 | WST-1 |  | < 5.00 |
| Cc1ccc(CN2C(=O)/C(=N\NC(=O)c3cc4ccccc4[nH]3)c3ccccc32)cc1 |  |  | 6.19 |
| CC[C@@]1(OC(=O)Cc2c(C)n(C(=O)c3ccc(Cl)cc3)c3ccc(OC)cc23)C(=O)OCc2c1cc1n(c2=O)Cc2cc3cc4c(cc3nc2-1)OCO4 | MTT |  | 6.58 |
| Cc1cccc(-n2ncc(Cl)c(Cl)c2=O)c1 | resazurin | 96 h | 5.85 |
| Nc1cc(Cl)c(Cl)cc1N |  | 72 h | 3.92 |
| CC1=CC(=O)c2c(O)cccc2C1=O | SRB |  | 5.55 |
| O=C(N/N=C1\C(=O)N(Cc2ccccc2)c2ccc(Cl)cc21)c1cc2ccccc2[nH]1 |  | 72 h | 5.88 |
| N.N.[Cl][Pt][Cl] | MTT | 48 h | 5.03 |
| COc1ccc2c(c1)/C(=N/NC(=O)c1cc3ccccc3[nH]1)C(=O)N2Cc1ccccc1 |  |  | 6.19 |
| CC[C@@]1(OC(=O)CN)C(=O)OCc2c1cc1n(c2=O)Cc2cc3cc4c(cc3nc2-1)OCO4 | MTT |  | 7.54 |
| COc1c2c(cc3c1OCO3)[C@]13C=C[C@H](OC)C[C@@H]1[N@](C2)C[C@H]3OC(=O)c1ccco1 | WST-1 |  | < 5.00 |
| N.N.[Cl][Pt][Cl] | resazurin | 72 h | 5.47 |
| CC[C@@]1(OC(=O)[C@H](C)N)C(=O)OCc2c1cc1n(c2=O)Cc2cc3cc4c(cc3nc2-1)OCO4 | MTT |  | 7.40 |
| Nc1cc(Br)c(Br)cc1N |  | 72 h | 4.12 |
| O=C(N/N=C1\C(=O)N(Cc2ccccc2)c2ccccc21)c1cc2ccccc2[nH]1 |  |  | 5.97 |
| CC[C@@]1(O)C(=O)OCc2c1cc1n(c2=O)Cc2cc3cc4c(cc3nc2-1)OCO4 | MTT | 72 h | 7.54 |
